Measurements reported in ChEMBL document CHEMBL2062460, “Disubstituted thiourea derivatives and their activity on CNS: synthesis and biological evaluation” (Eur J Med Chem, 2012).
Converted amounts (≈) assume the structure as drawn.

Tests used:
[1] = test system: Human immunodeficiency virus 1; test: Antiviral activity against HIV1 infected in human MT4 cells assessed as virus-induced cytopathogenicity after 4 days by MTT assay; assay type: functional, organism-based; details: Human immunodeficiency virus 1, MT4, 96 h
[2] = Cytotoxicity against human MT4 cells after 96 hrs by MTT assay; assay type: cell-based
CCRF-CEM = test: Cytotoxicity against human CCRF-CEM cells after 96 hrs by MTT assay; assay type: functional
Outline: (§1)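 Haematological tumour lines were seeded at 1 × 10^5 cells/ml in RPMI-1640 with 10% FCS plus penicillin/streptomycin. Serial dilutions from a 100 mM DMSO stock were added. After 96 h at 37 °C in 5% CO2, viability was read by MTT. The 50% proliferation-inhibiting concentration (µM) was obtained by linear regression against untreated controls, which completed at least three rounds of multiplication. Values are means of three determinations.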

CCRF-SB = test: Cytotoxicity against human CCRF-SB cells after 96 hrs by MTT assay; assay type: functional; outline: as §1
DU-145 = test: Cytotoxicity against human DU145 cells after 96 hrs by MTT assay; assay type: functional; details: DU-145, 96 h
Outline: (§2)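 Solid tumour lines were seeded at 1 × 10^5 cells/ml in line-specific media with 10% FCS and antibiotics. Serial dilutions from a 100 mM DMSO stock were added. After 96 h at 37 °C in 5% CO2, viability was read by MTT. The 50% growth-inhibiting concentration (µM) was obtained by linear regression versus untreated controls. Values are means of three independent determinations.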

HepG2 = test: Cytotoxicity against human HepG2 cells after 96 hrs by MTT assay; assay type: functional; details: HepG2, 96 h; outline: as §2
SK-MEL-28 = test: Cytotoxicity against human SK-MEL-28 cells after 96 hrs by MTT assay; assay type: functional; details: SK-MEL-28, 96 h; outline: as §2
SK-MES-1 = test: Cytotoxicity against human SKMES1 cells after 96 hrs by MTT assay; assay type: functional; details: SK-MES-1, 96 h; outline: as §2
MCF7 = test: Cytotoxicity against human MCF7 cells after 96 hrs by MTT assay; assay type: functional; details: MCF7, 96 h; outline: as §2
WIL2-NS = test: Cytotoxicity against human WIL2-NS cells after 96 hrs by MTT assay; assay type: functional; outline: as §1
[3] = test system: Staphylococcus epidermidis; test: Antibacterial activity against methicillin-resistant Staphylococcus epidermidis clinical isolate 311/08 after 18 hrs by twofold serial agar dilution technique; assay type: functional; details: clinical isolate 311/08, 18 h
Outline: (§3)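 Clinical isolates came from patients in Warsaw Medical University Hospitals and were classed as methicillin-susceptible or -resistant. MIC was determined by twofold serial agar dilution on Mueller–Hinton II agar (CLSI), 3.125–400 µg/mL in agar, with compounds in methanol or DMSO. Inoculum was 10^4 CFU/mL and plates were read after 18 h at 35 °C.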

[4] = test system: Staphylococcus epidermidis; test: Antibacterial activity against methicillin-resistant Staphylococcus epidermidis clinical isolate 318/08 after 18 hrs by twofold serial agar dilution technique; assay type: functional; details: clinical isolate 318/08, 18 h; outline: as §3
[5] = test system: Staphylococcus epidermidis; test: Antibacterial activity against methicillin-resistant Staphylococcus epidermidis clinical isolate 341/09 after 18 hrs by twofold serial agar dilution technique; assay type: functional; details: clinical isolate 341/09, 18 h; outline: as §3
[6] = test system: Staphylococcus epidermidis; test: Antibacterial activity against methicillin-resistant Staphylococcus epidermidis clinical isolate 317/08 after 18 hrs by twofold serial agar dilution technique; assay type: functional; details: clinical isolate 317/08, 18 h; outline: as §3
[7] = test system: Staphylococcus epidermidis; test: Antibacterial activity against methicillin-resistant Staphylococcus epidermidis clinical isolate 342/09 after 18 hrs by twofold serial agar dilution technique; assay type: functional; details: clinical isolate 342/09, 18 h; outline: as §3
[8] = test system: Staphylococcus epidermidis; test: Antibacterial activity against methicillin-resistant Staphylococcus epidermidis clinical isolate 377/09 after 18 hrs by twofold serial agar dilution technique; assay type: functional; details: clinical isolate 377/09, 18 h; outline: as §3
[9] = test system: Staphylococcus epidermidis; test: Antibacterial activity against methicillin-resistant Staphylococcus epidermidis clinical isolate 340/09 after 18 hrs by twofold serial agar dilution technique; assay type: functional; details: clinical isolate 340/09, 18 h; outline: as §3
[10] = test system: Staphylococcus epidermidis; test: Antibacterial activity against methicillin-resistant Staphylococcus epidermidis clinical isolate 343/09 after 18 hrs by twofold serial agar dilution technique; assay type: functional; details: clinical isolate 343/09, 18 h; outline: as §3
[11] = test system: Staphylococcus epidermidis; test: Antibacterial activity against methicillin-resistant Staphylococcus epidermidis clinical isolate 316/08 after 18 hrs by twofold serial agar dilution technique; assay type: functional; details: clinical isolate 316/08, 18 h; outline: as §3
[12] = test system: Staphylococcus epidermidis; test: Antibacterial activity against methicillin-resistant Staphylococcus epidermidis clinical isolate 315/08 after 18 hrs by twofold serial agar dilution technique; assay type: functional; details: clinical isolate 315/08, 18 h; outline: as §3

`COc1ccc(NC(=S)Nc2nc[nH]n2)cc1` gave an EC50 [1] of over 100000 nM and a CC50 at 96 h [2] of over 100000 nM.
For `CC[C@@]1(O)C(=O)OCc2c1cc1n(c2=O)Cc2cc3ccccc3nc2-1` [CAMPTOTHECIN], the CC50 (CCRF-CEM) was 3 nM, the CC50 (CCRF-SB) was 4 nM and the CC50 (DU-145) was 80 nM. The CC50 (HepG2) was 40 nM, the CC50 (SK-MEL-28) was 70 nM and the CC50 (SK-MES-1) was 50 nM. The CC50 at 96 h [2] was 4 nM, the CC50 (MCF7) was 80 nM and the CC50 (WIL2-NS) was 5 nM.
For `O=C1Nc2ccc(Cl)cc2[C@@](C#CC2CC2)(C(F)(F)F)O1` [EFAVIRENZ], the CC50 at 96 h [2] was 37000 nM.
`Nc1ncnn1/C(S)=N/C1CCCCC1` showed an MIC [3] of 25 µg/mL (≈ 111 µM), an MIC [4] of 12.5 µg/mL (≈ 55.5 µM) and an MIC [5] of 25 µg/mL (≈ 111 µM). The MIC [6] was 25 µg/mL (≈ 111 µM), the MIC [7] was 25 µg/mL (≈ 111 µM) and the MIC [8] was 25 µg/mL (≈ 111 µM). For the same compound, the EC50 [1] was over 100000 nM, the MIC [9] was 12.5 µg/mL (≈ 55.5 µM) and the MIC [10] was 12.5 µg/mL (≈ 55.5 µM). The CC50 at 96 h [2] was over 100000 nM, the MIC [11] was 25 µg/mL (≈ 111 µM) and the MIC [12] was 12.5 µg/mL (≈ 55.5 µM).
